According to the EternaBench riboswitch data:

Legend:
MS2 coat protein [1] = assay: apparent Kd, MS2 coat protein; higher = weaker binding; RNA-MaP array; tryptophan 2.4 mM where present
Summary of the method: (§1)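 Each design was made on Illumina sequencing-chip clusters by stalled E. coli RNA polymerase and titrated with SNAP-549-labelled MS2 coat protein from 0.7 or 1.5 nM, doubling to 3 µM, in the absence and then the presence of constant ligand. The buffer was 100 mM Tris-HCl pH 7.5, 80 mM KCl, 4 mM MgCl2, BSA, DTT, yeast tRNA and Tween-20. The apparent Kd is the median of filtered per-cluster fits of binding curves, with green signal normalised to red-channel RNA signal and control-cluster median Fmax.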

MS2 coat protein [2] = assay: apparent Kd, MS2 coat protein; higher = weaker binding; RNA-MaP array; theophylline 2 mM where present
Summary of the method: as §1

[3] = designed as: OFF switch for tryptophan, no ligand
[4] = ligand present: tryptophan, designed as: OFF switch for tryptophan
[5] = designed as: ON switch for tryptophan, no ligand
[6] = ligand present: tryptophan, designed as: ON switch for tryptophan

Row | Sequence | apparent Kd (MS2 coat protein [1]; [3]) [nM] | apparent Kd (MS2 coat protein [1]; [4]) [nM] | apparent Kd (MS2 coat protein [1]; [5]) [nM] | apparent Kd (MS2 coat protein [1]; [6]) [nM] | also measured
1 | AAACAUGAGGAUCACCCAUGUAUACUUAGACGAGGACCGGUACGGCCGCCACUCGAACUUCAAGAUUUGGCGGAAAAUGUAUGUA | 11.3 | 12.9 | – | – | –
2 | AAAGAUCGGAAACGAUCGGCGGCUUGGGCGCGAGGACCGGUACGGCCGCCACUCGGGAAACAUGAGGAUCACCCAUGUUGCUAGC | 13.7 | 15.2 | – | – | –
3 | AAAUUAUAGGCGGCCGCCACUAGAGUUAGGCUUAUGUACUGGGUAACAUGAGGAUCACCCAUGUAUAGGACCGGGCCAUAAUAAA | – | – | 53.5 | 52.6 | –
4 | AACAUGAGGAUCACCCAUGUCCUCGUGUUCCGAGGACCGGUACGGCCGCCACUCGGUCCUCGCGAGGAUGGUCAAAGACUAUCCA | – | – | 97.4 | 170 | –
5 | AACAUGAGGAUCACCCAUGUGUCCUCGAAACGAGGACCGGUACGGCCGCCACUCGAAAGGUGUUGACGAAAAGUCAGCACCAAAA | 302 | 930 | – | – | –
6 | AAUACCGGUCCUCGAAGGUGAUCCUCAUAACGAGGACCGGUACGGCCGCCACUCGAUAACAUGAGGAUCACCCAUGUAAUAAUAA | 187 | 138 | – | – | –
7 | ACAUGAGGAUCACCCAUGUACAUCACCCGACGAGGACCGGUACGGCCGCCACUCGGGUAUAUAUAUACAUCGGGUGAUUUUACGU | – | – | 18.5 | 18 | –
8 | ACAUGAGGAUCACCCAUGUGAAGCAGGGUACGAGGACCGGUACGGCCGCCACUCGAGCAUUAUACCGAGUGAAUGGCAACGAUGU | 15.7 | 17 | – | – | –
9 | ACCUCAUAGGCGGCCGCCACUGUAAUGACUACGUCAAACAUGAGGAUCACCCAUGUAGUCAAUCACAGGACCGGGUCAUGGGUAG | – | – | 39.1 | 23.9 | –
10 | AGAAUAUAGUCGGCCGCCACUCUUCAUACAUGAGGAUCACCCAUGUUUAAUUCUUGGAUAUUCUUGAGGACCGGGACAUAGGCAU | – | – | 18.4 | 16.8 | –
11 | AGACUUCGCAUAGGAAAACUAUGUGAAGUCCGAGGACCGGUACGGCCGCCACUCGUCCUCAACAUGAGGAUCACCCAUGUAAUAA | 21.5 | 27.3 | – | – | –
12 | AGAUUCGACACGGCCGCCACUCGUGCCGGAUUACCGAGUGUCGAACAUGAGGAUCACCCAUGUACGAGGACCGGGUGUUGAGUCU | 37.7 | 262 | – | – | –
13 | AGAUUCGACACGGCCGCCACUUGUGGUGGAUUAUCCAGUGUCGAACAUGAGGAUCACCCAUGUACAAGGACCGGGUGUUGAGUCU | 90.4 | 282 | – | – | –
14 | AGCACUGUGACGGCCGCCACUACAUAUAGGGUGGUCAGGUUCAUAAUACAUGAGGAUCACCCAUGUAGGACCGGGUCUCAGUGCA | 12.5 | 14.4 | – | – | –
15 | AGCCGCGUUCUUUCUUUCUUUCUAGCGGCACGAGGACCGGUACGGCCGCCACUCGCCCACAUGAGGAUCACCCAUGUAGUGGGUG | 18.8 | 80.6 | – | – | –
16 | AGUUUAGACACGGCCGCCACUCGUGACAGAUUUAGCAGUGGUCAACAUGAGGAUCACCCAUGUCUGAGGACCGGGUGUUGAGUUU | 177 | 631 | – | – | –
17 | AUAAAAGGGUUAUAUAGAUUUAGGUCCAGUCGAGGACCGGUACGGCCGCCACUCGUACUGAAAUACAUGAGGAUCACCCAUGUUA | – | – | 21.8 | 22.7 | –
18 | AUAAUAAUACAUGAGGAUCACCCAUGUAUGCGAGGACCGGUACGGCCGCCACUCGACCUCAUGCAUACAUGAGGAUCACCCAUGU | – | – | 32.5 | 62 | –
19 | AUAAUGAGUGGUGGAUAGGUGAUCCUCUUACGAGGACCGGUACGGCCGCCACUCGAUAACAUGAGGAUCACCCAUGUAAUAAUAA | 15.7 | 49.9 | – | – | –
20 | AUAUAUACAUGAGGAUCACCCAUGUUAUUUCGAGGACCGGUACGGCCGCCACUCGAUAGAGUAGAAGUAACAUGUGUUAGUUGAU | – | – | 22.3 | 47 | –
21 | AUGGUCGACGAUCUGCGAAAAGCAGAUCGACGAGGACCGGUACGGCCGCCACUCGUGUUCAUUAAACAUGAGGAUCACCCAUGUA | – | – | 48.8 | 21.1 | –
22 | CCAUAAGUACCGGUCCUCAGAUCCUCAUGACGAGGACCGGUACGGCCGCCACUCGAAACAUGAGGAUCACCCAUGUAAUAAUAUC | 30.6 | 24.6 | – | – | –
23 | CCGCACAUGAGGAUCACCCAUGUCCGGGUUCGAGGACCGGUACGGCCGCCACUCGGACAUGUGCGCCCUUCAUGCACUGUAUAAA | – | – | 129 | 60.9 | –
24 | CCUCAAUAGACGGCCGCCACUGAAACAUGCGGAUACAUGAGGAUCACCCAUGUGGGUGUGUUACGCAGGACCGGGUCAAGACCCG | – | – | 345 | 480 | –
25 | CCUCAAUCGUCGGCCGCCACUGGAUCAUGCGGAUACAUGAGGAUCACCCAUGUGGGUGUGGUACGCAGGACCGGGACAAGACCCG | – | – | 340 | 244 | –
26 | CGACACAUGAGGAUCACCCAUGUAAUGACGCGAGGACCGGUACGGCCGCCACUCGCAUGCCAAUGAGCGCAUGCGGCCUGGGUAU | 18.1 | 14.5 | – | – | –

Row | Sequence | apparent Kd (MS2 coat protein [1]; [3]) [nM] | apparent Kd (MS2 coat protein [1]; [4]) [nM] | apparent Kd (MS2 coat protein [1]; [5]) [nM] | apparent Kd (MS2 coat protein [1]; [6]) [nM] | also measured
27 | CGAGUAAGAACAAUCGAAUAACGGUUUUCGCGAGGACCGGUACGGCCGCCACUCGUGUGAUAUAACACAUGAGGAUCACCCAUGU | – | – | 26.3 | 24.4 | –
28 | CGAUAUGGGACGGCCGCCACUAUUAUGUAACAAAAUAAACAUGAGGAUCACCCAUGUACAUGGGAUAGGACCGGGUCCUAUAACG | – | – | 32.4 | 19.9 | –
29 | CUAGAUGGAAACGUCUGGACGCACAAGCGACGAGGACCGGUACGGCCGCCACUCGAAGAGUGGUGGACAUGAGGAUCACCCAUGU | – | – | 53.8 | 39.2 | –
30 | CUCAUCCACGCGGCCGCCACUAUAUUGUGGUGUGAAUGUGUCGUAAUACAUGAGGAUCACCCAUGUAGGACCGGGCGUGGAUGAG | 20.1 | 32.9 | – | – | –
31 | CUGCUACAUACGGCCGCCACUUUAAACAUGAGGAUCACCCAUGUACGGAAGGGUGGUAAAUGUUAAAGGACCGGGUAUGUAGCAA | 176 | 45.1 | – | – | –
32 | GACCCAUGAGUUGCAAAAGCUCAUGGGUCGCGAGGACCGGUACGGCCGCCACUCGGCUGUACAUGAGGAUCACCCAUGUCAGGGU | – | – | 371 | 529 | –
33 | GAUAUGGAAACAUGUCAGAUCCUUACCGGUCGAGGACCGGUACGGCCGCCACUCGCAAAUAUUGUACAUGAGGAUCACCCAUGUA | 13.1 | 13.6 | – | – | –
34 | GCAUCCUAGUCGGCCGCCACUGGUACGAACACCUUCACCCGUGUGCACAUGAGGAUCACCCAUGUCAGGACCGGGACUAGGAUGC | – | – | 9.36 | 9.66 | –
35 | GCUAGGUCAUCGGCCGCCACUAACGACGGUUCCAACAUGAGGAUCACCCAUGUGCCACAUGCGCAUAGGACCGGGAUGACCUAGC | – | – | 33 | 21 | –
36 | GGAUUACGAAAGUAGUCCAUCAAGUUCGAGCGAGGACCGGUACGGCCGCCACUCGAACAUGAGGAUCACCCAUGUAGCGAAAGCU | – | – | 284 | 255 | –
37 | GGAUUCAACUCGGCCGCCACUGGUGAUCCUAAUGUACAUGAGGAUCACCCAUGUACAUGAGAAUACAGGACCGGGAGAUAAGCAA | – | – | 19.4 | 13.9 | –
38 | GGGUGGUAGGCGGCCGCCACUGAUUUUCAUAUAUAUAUAACAUGAGGAUCACCCAUGUAGAUAUGCAGGACCGGGCCUGUUGUUU | – | – | 36.5 | 30.4 | –
39 | GGGUGGUAGGCGGCCGCCACUGAUUUUUAUUUAUAGAUGACAUGAGGAUCACCCAUGUAGAUAUGCAGGACCGGGCCUGUUGUUU | – | – | 19.3 | 17.8 | –
40 | GGUUACUCUACGGCCGCCACUGGGCAUGUAAAUAACAUGAGGAUCACCCAUGUGGAAUAAAAUUACAGGACCGGGUAGUGUAACC | – | – | 254 | 40.2 | –
41 | GUAUUAACAAAAGUUGAUACAGUGGGUGAACGAGGACCGGUACGGCCGCCACUCGGACAUGAGGAUCACCCAUGUCCAUGUGAAA | 17.2 | 27.2 | – | – | –
42 | GUCCUAAGGUCGGCCGCCACUGUAGAGUGUGAGCCAUCACAUGAGGAUCACCCAUGUUGUUGCUAUAGGACCGGGAUUGUAGGAC | 12 | 16.4 | – | – | –
43 | UAAACUACACAUGAGGAUCACCCAUGUGGCCGAGGACCGGUACGGCCGCCACUCGUGUGUUAAUAAAAGAACCGCAAAGUUCUUU | – | – | 277 | 75.9 | –
44 | UAAACUACACAUGAGGAUCACCCAUGUGGCCGAGGACCGGUACGGCCGCCACUCGUGUGUUAAUAAAAGAACUGCAAAGUUCCUU | – | – | 295 | 86.1 | –
45 | UACUUGCUGACGGCCGCCACUAGAACAUGAGGAUCACCCAUGUAAGUGGUUGGUUCAUGGGUGACUAGGACCGGGUCAGCAAGAU | 32.3 | 37.3 | – | – | –
46 | UAUAUAUAUCACGAACUGUGGUGUAUGUCCCGAGGACCGGUACGGCCGCCACUCGCGUGGUUCCACAUGAGGAUCACCCAUGUUG | 18.9 | 22.7 | – | – | –
47 | UAUAUAUAUCACUAACUGUUCUUGAGGUCUCGAGGACCGGUACGGCCGCCACUCGUGCCGCCUCACAUGAGGAUCACCCAUGUCC | 53.7 | 57 | – | – | –
48 | UAUCGAGGUACAUGAGGAUCACCCAUGUAUCGAGGACCGGUACGGCCGCCACUCGAUAAUGGCGGAUCGUUAGUCCUCUUCGAUA | 10.7 | 11.4 | – | – | –
49 | UAUCUACAUAUAUAGGUUAUUCGAUUAUUUCGAGGACCGGUACGGCCGCCACUCGUUAACAUAUACAUGAGGAUCACCCAUGUUA | – | – | 15.4 | 14.5 | –
50 | UCCUGCAGAGCGGCCGCCACUGUGUUGCGUGAGGAUGACCCAACAUGAGGAUCACCCAUGUUGUUUAGGACCGGGCUUGCCUCGA | 13.4 | 12.3 | – | – | –
51 | UUAUUUAUAAUGGAUACCAGUCGUAUGGCCCGGCAUCCUGACAUGAGGAUCACCCAUGUCGACCCUUGGCAGCUGUUAUGGGUUU | – | – | – | – | apparent Kd (MS2 coat protein [2]; designed as: OFF switch for theophylline, no ligand): 13.5 nM; apparent Kd (MS2 coat protein [2]; ligand present: theophylline, designed as: OFF switch for theophylline): 20 nM
52 | UUUUAACAUGAGGAUCACCCAUGUAAUGAUACCAGAGACGAAAGUCUCCCUUGGCAGCAUAAUCAUUACAUGAGAUGGAAACAUC | – | – | – | – | apparent Kd (MS2 coat protein [2]; designed as: ON switch for theophylline, no ligand): 30.6 nM; apparent Kd (MS2 coat protein [2]; ligand present: theophylline, designed as: ON switch for theophylline): 116 nM
